Measurements reported in ChEMBL document CHEMBL1144665, “Benzyl ether-linked glucuronide derivative of 10-hydroxycamptothecin designed for selective camptothecin-based anticancer therapy” (J Med Chem, 2008).
pIC50: −log10 of the molar value. Values after ≈ are worked out from the molar mass of the structure shown.

Legend:
[1] = Aqueous solubility in phosphate buffer at pH 4.0; type: physicochemical
Procedure, shortened: (§1)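 Excess solid equilibrated in 100 mM phosphate buffer (pH 4.0 or 7.0) at 25 °C for 24 h. Filtered through 0.2 µm, diluted in mobile phase and quantified by HPLC with fluorescence detection against calibration curves. Single determination.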

[2] = Aqueous solubility in phosphate buffer at pH 7.0; type: physicochemical; procedure, shortened: as §1
Plasma = experiment: Stability in 95% human plasma; type: ADME, cell-free
Procedure, shortened: (§2)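 Incubated in 95% human plasma at 37 °C up to 6 h. Aliquots neutralized with 12 mM phosphoric acid, extracted three times with ethyl acetate, dried, redissolved in mobile phase, filtered and analysed by reversed-phase HPLC with fluorescence detection.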

HepG2 [3] = experiment: Cytotoxicity against human HepG2 cells assessed as inhibition of [3H]thymidine after 48 hrs; type: functional, cell-based
Procedure, shortened: (§3)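 Exponentially growing cells, 5 × 10³/well in RPMI with 10% bovine serum and penicillin/streptomycin, 37 °C, 5% CO₂, exposed to a range of drug concentrations (DMSO final ≤0.5%; vehicle controls). After 48 h, 12 h [³H]thymidine pulse (1 µCi/well); trypsinized cells counted for radioactivity. Triplicate wells, 1–3 experiments; IC50 interpolated from log dose–response curves.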

COLO 205 [4] = experiment: Cytotoxicity against human Colo 205 cells assessed as inhibition of [3H]thymidine after 48 hrs; type: functional, cell-based; procedure, shortened: as §3
HT-29 [5] = experiment: Cytotoxicity against human HT29 cells assessed as inhibition of [3H]thymidine after 48 hrs; type: functional, cell-based; procedure, shortened: as §3
[6] = Cytotoxicity against human H298 cells assessed as inhibition of [3H]thymidine after 48 hrs; type: functional, cell-based; procedure, shortened: as §3
[7] = Prodrug hydrolysis by Escherichia coli beta-glucuronidase assessed as release of 10-hydroxycamptothecin at pH 7.0; type: ADME; set-up: scale not given: the % may be the effect or the level left; details: buffer
Procedure, shortened: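 Substrate incubated with E. coli β-glucuronidase (0.1 µg/mL) in pH 7.0 phosphate buffer at 37 °C. Aliquots taken over time; substrate and released 10-hydroxycamptothecin quantified by fluorescence-detected reversed-phase HPLC. Triplicate determinations.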

Escherichia coli [8] = experiment: Activity of Escherichia coli beta-glucuronidase
Procedure, shortened: (§4)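 Prodrug at various concentrations incubated with 0.125 µg/mL E. coli β-glucuronidase, pH 7.0, 37 °C, 20 min; stopped with ice-cold MeOH to precipitate protein. Substrate and released 10-hydroxycamptothecin quantified by reversed-phase HPLC with fluorescence detection (ex 397, em 482 nm) against standard calibration curves; Km, Vmax and Vmax/Km derived.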

Escherichia coli [9] = experiment: Ratio of […] of Escherichia coli beta-glucuronidase; procedure, shortened: as §4
COLO 205 [10] = experiment: Cytotoxicity against human Colo 205 cells assessed as inhibition of [3H]thymidine in presence of beta-glucuronidase after 48 hrs; type: functional, cell-based
Procedure, shortened: (§5)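 As the plain [³H]thymidine assay (5 × 10³ cells/well, RPMI/10% serum, 48 h exposure, then 12 h 1 µCi/well pulse, scintillation counting), but β-glucuronidase (5 µg/mL; 1 µg/well) added together with drug. Triplicate wells, 1–3 experiments; IC50 interpolated from log dose–response curves.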

HepG2 [11] = experiment: Cytotoxicity against human HepG2 cells assessed as inhibition of [3H]thymidine in presence of beta-glucuronidase after 48 hrs; type: functional, cell-based; procedure, shortened: as §5
HT-29 [12] = experiment: Cytotoxicity against human HT29 cells assessed as inhibition of [3H]thymidine in presence of beta-glucuronidase after 48 hrs; type: functional, cell-based; procedure, shortened: as §5
[13] = Cytotoxicity against human H298 cells assessed as inhibition of [3H]thymidine in presence of beta-glucuronidase after 48 hrs; type: functional, cell-based; procedure, shortened: as §5
[14] = Stability in human plasma assessed as degradation after 10 mins; type: ADME, cell-free; details: read-out: Activity; procedure, shortened: as §2

Compound | solubility [1] | solubility ([2]; phosphate buffer, read-out: Solubility) | Stability (Plasma) | pIC50 (HepG2 [3]) | pIC50 (COLO 205 [4]) | pIC50 (HT-29 [5]) | pIC50 [6] | Activity [7] | Km (Escherichia coli [8]) | Vmax (Escherichia coli [8]) | Ratio (Escherichia coli [9]) | pIC50 (COLO 205 [10]) | pIC50 (HepG2 [11]) | pIC50 (HT-29 [12]) | pIC50 [13] | metabolised at 10 min [14] | solubility ([2]; buffer)
CC[C@@]1(O)C(=O)OCc2c1cc1n(c2=O)Cc2cc3cc(OCc4ccc(O[C@@H]5O[C@H](C(=O)O)[C@@H](O)[C@H](O)[C@H]5O)c([N+](=O)[O-])c4)ccc3nc2-1 | 1100 µM (≈ 761 µg/mL) | 2600 µM (≈ 1800 µg/mL) | Stable | 7.25 | 7.03 | 7.01 | 7.04 | > 50% | 0.18 µM | 2.7 µM/min | 15 min⁻¹ | 7.99 | 8.18 | 8.00 | 7.95 | – | –
CC[C@@]1(O)C(=O)OCc2c1cc1n(c2=O)Cc2cc3cc(OC(=O)OCc4ccc(O[C@@H]5O[C@H](C(=O)OC)[C@@H](O)[C@H](O)[C@H]5O)cc4)ccc3nc2-1 | – | – | – | – | – | – | – | – | – | – | – | – | – | – | – | 70% | –
CC[C@@]1(O)C(=O)OCc2c1cc1n(c2=O)Cc2cc3c(NC(=O)OCc4ccc(O[C@@H]5O[C@H](C(=O)O)[C@@H](O)[C@H](O)[C@H]5O)cc4)cccc3nc2-1 | – | – | – | – | – | – | – | – | 30 µM | 0.86 µM/min | 0.03 min⁻¹ | – | – | – | – | – | –
CC[C@@]1(O)C(=O)OCc2c1cc1n(c2=O)Cc2cc3cc(O)ccc3nc2-1 [HYDROXYCAMPTOTHECIN] | 13.7 µM (≈ 4.99 µg/mL) | – | – | 8.27 | 8.04 | 8.06 | 8.16 | – | – | – | – | – | – | – | – | – | 137 µM (≈ 49.9 µg/mL)
